In ChEMBL document CHEMBL3856208, “Lupane and 18α-oleanane derivatives substituted in the position 2, their cytotoxicity and influence on cancer cells” (Eur J Med Chem, 2016) one finds IC50, selectivity ratio and Activity data, which are given here for 7 molecules.

The term IC50 denotes the concentration needed to halve the response being measured.

A short description of data set [1]: Cytotoxicity against human MRC5 cells after 72 hrs by MTS assay. Format: toxicity, cell-based. In short, it runs like this:
(§1)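 Cells seeded at 25000–35000 cells/mL, compounds from DMSO dosed at time zero as four-fold dilutions. Exposure 72 h at 37 °C, 5% CO2, with MTS added for 1–4 h and OD read at 490 nm. Survival expressed as % of mean control OD, with IC50 from dose-response curves. Run as technical duplicates in at least three biological replicates.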
A general note: Tetrazolium dyes change colour on reduction, which living cells bring about.

The nature of data set [2]: Cytotoxicity against human CEM/DNR cells after 72 hrs by MTS assay. Format: functional, cell-based. In short, it runs like this:
as §1

Data set [3] in a line: Cytotoxicity against human A549 cells after 72 hrs by MTS assay. Format: functional, cell-based. The conditions noted are these: A549, 72 h. In short, it runs like this:
as §1

Data set [4] is described as follows: Therapeutic index, ratio of IC50 for human MRC5 cells to IC50 for human CCRF-CEM cells. Format: cell-based. The conditions noted are these: MRC5 cells versus CCRF-CEM cells, read-out: Ratio IC50.
Data set [5] is described as follows: Cytotoxicity against human CCRF-CEM cells after 72 hrs by MTS assay. Format: functional, cell-based. In short, it runs like this: as §1
A short description of data set [6]: Cytotoxicity against human HCT116 cells after 72 hrs by MTS assay. Format: functional, cell-based. The following applies: HCT-116, 72 h. In short, it runs like this: as §1
Data set [7] in a line: Cytotoxicity against human U2OS cells after 72 hrs by MTS assay. Format: functional, cell-based. A digest of the protocol:
as §1

The nature of data set [8]: Cytotoxicity against human K562-TAX cells after 72 hrs by MTS assay. Format: functional, cell-based. In short, it runs like this:
as §1

Data set [9] is described as follows: Cytotoxicity against human K562 cells after 72 hrs by MTS assay. Format: functional, cell-based. The conditions noted are these: K562, 72 h. In short, it runs like this:
as §1

A short description of data set [10]: Cytotoxicity against human BJ cells after 72 hrs by MTS assay. Format: toxicity, cell-based. In short, it runs like this: as §1
A short description of data set [11]: Therapeutic index, ratio of IC50 for human BJ cells to IC50 for human CCRF-CEM cells. The conditions noted are these: BJ cells versus CCRF-CEM cells, read-out: Ratio IC50. Format: cell-based.
Data set [12] in a line: Cytotoxicity against p53 deficient human HCT116 cells after 72 hrs by MTS assay. Format: functional, cell-based. The following applies: HCT-116, 72 h. In short, it runs like this: as §1
Data set [13] in a line: Cell cycle arrest in human CCRF-CEM cells assessed as accumulation at sub G1 phase at 23 uM after 24 hrs by propidium iodide staining-based flow cytometric method (reference value: 1.8%). Format: functional. A general note: Flow cytometry measures light scatter and fluorescence of single cells or particles in a stream.
The nature of data set [14]: Cell cycle arrest in human CCRF-CEM cells assessed as accumulation at S phase at 23 uM after 24 hrs by propidium iodide staining-based flow cytometric method (reference value: 50.33%). Format: functional.
The nature of data set [15]: Cell cycle arrest in human CCRF-CEM cells assessed as accumulation at G0/G1 phase at 23 uM after 24 hrs by propidium iodide staining-based flow cytometric method (reference value: 36.41%). Format: functional.
In data set [16] the test system is CCRF-CEM. Kind of data set: Inhibition of DNA synthesis in human CCRF-CEM cells assessed as decrease in BrdU incorporation by measuring synthesized DNA levels at 23 uM after 24 hrs by propidium iodide staining-based flow cytometric method (reference value: 56.37%). Further details: scale not given: the % may be the effect or the level left. Format: functional. In short, it runs like this:
(§2)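 CCRF-CEM cells were cultured and treated as for cell cycle analysis, then pulse-labeled with 10 µM BrDU for 30 min before harvest. Cells were ethanol-fixed, DNA-denatured in 2 M HCl for 30 min at room temperature, and neutralized with 0.1 M borax. Staining used anti-BrDU, then anti-mouse-FITC, then PI (0.1 mg/mL) with RNase A (0.5 mg/mL) for 1 h. Read-out was 488 nm flow cytometry.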

A short description of data set [17]: Cell cycle arrest in human CCRF-CEM cells assessed as accumulation at G2/M phase at 23 uM after 24 hrs by propidium iodide staining-based flow cytometric method (reference value: 13.28%). Format: functional.
A short description of data set [18]: Cell cycle arrest in human CCRF-CEM cells assessed as accumulation at sub G1 phase at 4.6 uM after 24 hrs by propidium iodide staining-based flow cytometric method (reference value: 1.8%). Format: functional.
Data set [19] in a line: Cell cycle arrest in human CCRF-CEM cells assessed as accumulation at G2/M phase at 4.6 uM after 24 hrs by propidium iodide staining-based flow cytometric method (reference value: 13.28%). Format: functional.
Data set [20] in a line: Cell cycle arrest in human CCRF-CEM cells assessed as accumulation at G0/G1 phase at 4.6 uM after 24 hrs by propidium iodide staining-based flow cytometric method (reference value: 36.41%). Format: functional.
The test system of data set [21] is CCRF-CEM. The data set is described as follows: Inhibition of RNA synthesis in human CCRF-CEM cells assessed as decrease in BrU incorporation by measuring synthesized RNA levels at 4.6 uM after 24 hrs by propidium iodide staining-based flow cytometric method (reference value: 43.37%). Format: functional. Further details: scale not given: the % may be the effect or the level left.

The subject of data set [22] is CCRF-CEM. Kind of data set: Inhibition of RNA synthesis in human CCRF-CEM cells assessed as decrease in BrU incorporation by measuring synthesized RNA levels at 23 uM after 24 hrs by propidium iodide staining-based flow cytometric method (reference value: 43.37%). Format: functional. Also noted: scale not given: the % may be the effect or the level left.
The nature of data set [23]: Cell cycle arrest in human CCRF-CEM cells assessed as accumulation at S phase at 4.6 uM after 24 hrs by propidium iodide staining-based flow cytometric method (reference value: 50.33%). Format: functional.
Data set [24] concerns CCRF-CEM. The data set is described as follows: Mitotic arrest in human CCRF-CEM cells assessed as phosphorylation of histone-3 at Ser10 at 23 uM after 24 hrs by flow cytometric method (reference value: 1.66%).
The subject of data set [25] is CCRF-CEM. Kind of data set: Mitotic arrest in human CCRF-CEM cells assessed as phosphorylation of histone-3 at Ser10 at 4.6 uM after 24 hrs by flow cytometric method (reference value: 1.66%). Format: functional.
The subject of data set [26] is CCRF-CEM. Kind of data set: Inhibition of DNA synthesis in human CCRF-CEM cells assessed as decrease in BrdU incorporation by measuring synthesized DNA levels at 4.6 uM after 24 hrs by propidium iodide staining-based flow cytometric method (reference value: 56.37%). Format: functional. Also noted: scale not given: the % may be the effect or the level left. A digest of the protocol:
as §2
(Dividing cells build labelled thymidine or BrdU into new DNA.)

Take `CC(C)[C@@H]1CC[C@]2(C(=O)O)CC[C@]3(C)[C@H](CC[C@@H]4[C@@]5(C)C=C(NC6=C[C@]7(C)[C@H]8CC[C@@H]9[C@H]%10[C@H](C(C)C)CC[C@]%10(C(=O)O)CC[C@@]9(C)[C@]8(C)CC[C@H]7C(C)(C)C6=O)C(=O)C(C)(C)[C@@H]5CC[C@]43C)[C@@H]12`: the IC50 at 72 h in data set [1] and in data set [10] was greater than 50 µM throughout. In addition, the IC50 was 33.9 µM in data set [2]; greater than 50 µM in data set [3]; 26.6 to 27 µM in data set [5]; greater than 50 µM in data set [6]; greater than 50 µM in data set [7]; 20.1 µM in data set [8]. Also, the IC50 in data set [9] and in data set [12] was greater than 50 µM in each case. Moreover, the selectivity ratio in data set [4] and in data set [11] was greater than 1.9 in each case.
Turning to `CC(C)[C@@H]1CC[C@]2(C(=O)O)CC[C@]3(C)[C@H](CC[C@@H]4[C@@]5(C)CC(N=[N+]=[N-])C(=O)C(C)(C)[C@@H]5CC[C@]43C)[C@@H]12` (stereo partly drawn), the IC50 at 72 h in [1] and in data set [10] was greater than 50 µM each time. For the same molecule, the IC50 was 16 µM in data set [2]; 25.7 µM in data set [3]; 17 to 17.5 µM in data set [5]; greater than 50 µM in data set [6]; 48.9 µM in [7]; 10.6 µM in data set [8]. For the same molecule, the IC50 in data set [9] is 14.2 µM; in data set [12], greater than 50 µM. The selectivity ratio in [4] and in data set [11] was greater than 2.9 throughout.
As for `CC1(C)CC[C@]23CC[C@]4(C)[C@H](CC[C@@H]5[C@@]6(C)C=C(O)C(=O)C(C)(C)[C@@H]6CC[C@]54C)[C@H]2[C@H]1OC3`, the IC50 at 72 h in data set [1] is 25.4 µM; in [10], greater than 50 µM. In addition, the IC50 in data set [2] was greater than 50 µM; in [3], greater than 50 µM; in [5] it was 13 to 13.1 µM; in [6] it was 41.6 µM; in data set [7] it was 45.8 µM; in [8], 45.3 µM. Also, the IC50 was 16.9 µM in [9] and 33.4 µM in data set [12]. For the same molecule, the selectivity ratio in [4] and in data set [11] was greater than 2.9 throughout.
Consider `CC(=O)NC1=C[C@]2(C)[C@H]3CC[C@@H]4[C@H]5[C@H]6OC[C@@]5(CCC6(C)C)CC[C@@]4(C)[C@]3(C)CC[C@H]2C(C)(C)C1=O`, for which the IC50 at 72 h in data set [1] and in [10] was greater than 50 µM throughout. Besides, the IC50 in data set [2] was 35.3 µM; in data set [3] it was greater than 50 µM; in data set [5], 29.9 to 30 µM; in data set [6], greater than 50 µM; in [7] it was greater than 50 µM; in [8] it was 30.5 µM. The IC50 in data set [9] was 37.9 µM; in data set [12], greater than 50 µM. The selectivity ratio in data set [4] and in [11] was greater than 1.7 in each case.
Regarding `CC(C)[C@@H]1CC[C@]2(C(=O)O)CC[C@]3(C)[C@H](CC[C@@H]4[C@@]5(C)C=C(N)C(=O)C(C)(C)[C@@H]5CC[C@]43C)[C@@H]12`, the IC50 at 72 h in data set [1] and in [10] was greater than 50 µM in each case. The IC50 in data set [2] was 33.9 µM; in data set [3], greater than 50 µM; in data set [5], 26.6 to 27 µM; in [6], greater than 50 µM; in data set [7] it was greater than 50 µM; in data set [8], 20.1 µM. For the same molecule, the IC50 in data set [9] and in data set [12] was greater than 50 µM in each case. Besides, the selectivity ratio in data set [4] and in [11] was greater than 1.9 each time.
For the molecule `CC(C)[C@@H]1CC[C@]2(C(=O)O)CC[C@]3(C)[C@H](CC[C@@H]4[C@@]5(C)CC([N+](=O)[O-])([N+](=O)[O-])C(=O)C(C)(C)[C@@H]5CC[C@]43C)[C@@H]12`, the IC50 at 72 h in data set [1] and in data set [10] was greater than 50 µM each time. The IC50 in data set [2] is 46.6 µM; in data set [3], greater than 50 µM; in [5], 28.6 to 29 µM; in [6] it was greater than 50 µM; in data set [7], greater than 50 µM; in [8], 29.9 µM. The concentration for half-maximal inhibition (IC50) in data set [9] and in data set [12] was greater than 50 µM each time. Moreover, the selectivity ratio in data set [4] and in [11] was greater than 1.7 each time.
Regarding `CC1(C)CC[C@]23CC[C@]4(C)[C@H](CC[C@@H]5[C@@]6(C)CC(N)[C@H](O)C(C)(C)[C@@H]6CC[C@]54C)[C@H]2[C@H]1OC3` (stereo partly drawn), the concentration for half-maximal inhibition (IC50) at 72 h is 6.3 µM in [1] and 7.1 µM in data set [10]. Besides, the Activity was 7.1% in data set [13]; 54.9% in data set [14]; 28.9% in data set [15]; 1.88% in data set [16]; 16.2% in [17]; 2.79% in [18]. Also, the Activity in data set [19] was 11.5%; in [20], 40.7%; in data set [21], 42.98%; in data set [22], 2.23%; in [23] it was 47.8%; in data set [24], 0.49%. Also, the Activity in data set [25] turned out to be 1.44%; in [26], 53.53%. Moreover, the IC50 in [2] was 5.9 µM; in data set [3] it was 6.2 µM; in data set [5], 4.6 to 5 µM; in [6], 4.9 µM; in data set [7] it was 6.2 µM; in data set [8] it was 3.9 µM. The IC50 in data set [9] was 4.5 µM; in data set [12] it was 4.8 µM. Besides, the selectivity ratio in [4] and in data set [11] was 1.4 each time.
